High-throughput results as filed in PubChem.
APJ antagonist = antagonists of human APJ apelin receptor; CHO-K1 APJ beta-arrestin complementation, luminescence; inhibition, % at 20 µM; 330,000 compounds, 0.32% hits;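 active means inhibition above about 40% at 20 µM, limit read from the data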;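 further: cells challenged with 10 nM apelin-13 agonist together with compound; plate controls were apelin-13 plus DMSO wells for no effect and DMSO wells lacking apelin-13 for full effect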
APJ agonist = APJ receptor agonism; P35414; CHO-K1 APJ PathHunter beta-arrestin, luminescence; 0% DMSO wells, 100% apelin; activation, % at 20 µM; 330,000 compounds, 0.11% hits;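 active means activation more than six SD over the plate average, tested at 20 µM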;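 further: 0% = DMSO alone and 100% = apelin-13 at 10 nM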
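assay system = CHO-K1 APJ beta-arrestin complementation cell line | input = cell density 1000 per well | dosing = compound 20 µM once, DMSO 1% | timing = compound 90 min 25 °C, reagent 1 h | measured by = luminescence from split beta-galactosidase complementation, Galacton Star/Emerald II substrate | read-out basis = APJ agonist activity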
CXCR6 inh = blocks human CXCR6 beta-arrestin recruitment; AID 602244; CHO-K1 PathHunter CXCR6 beta-arrestin, luminescence; inhibition, % at 20 µM; 360,000 compounds, 0.36% hits; in the data active means inhibition above about 34%, passing the limit was not always enough;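 further: antagonist mode with CXCL16 agonist at 10 nM final; 0% = 10 nM CXCL16 with DMSO and 100% = unstimulated wells without agonist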
Target sequence (O00574 whole entry, looked up): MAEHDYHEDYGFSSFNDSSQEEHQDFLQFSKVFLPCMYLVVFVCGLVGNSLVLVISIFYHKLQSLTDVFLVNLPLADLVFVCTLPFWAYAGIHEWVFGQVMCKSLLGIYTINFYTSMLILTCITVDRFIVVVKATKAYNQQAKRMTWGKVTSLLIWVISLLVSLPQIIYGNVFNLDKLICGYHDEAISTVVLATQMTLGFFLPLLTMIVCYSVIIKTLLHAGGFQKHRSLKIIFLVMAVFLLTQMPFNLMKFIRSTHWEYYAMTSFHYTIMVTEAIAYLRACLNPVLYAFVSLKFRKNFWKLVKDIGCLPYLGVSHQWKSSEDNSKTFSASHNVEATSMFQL
CCR6 antagonist = CCR6 (human) receptor antagonism; inhibition, % at 20 µM; AID 493098; P51684; CHO-K1 CCR6 PathHunter beta-arrestin, luminescence, CCL20-stimulated; 340,000 compounds, 0.49% hits;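 active means compounds whose inhibition of the agonist-driven luminescence signal at 20 µM reaches about 50%, limit read from the data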;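 further: cells stimulated with CCL20 at 14 nM final; plate controls were DMSO with CCL20 for no effect and DMSO without agonist for full effect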
FXN GAA850 act = frataxin GAA850 promoter activation. HEK293 lucGAA850 FXN promoter luciferase reporter, 24 h; percent of 10 µM SAHA response. activation, % at 6 µM. 360,000 compounds, 0.56% hits. AID 540364;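 active means activation above the average of all compounds screened plus 3 SD, cutoff fixed separately per campaign, cut at about 7.5% in these data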;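 further: 0% = DMSO wells and 100% = 10 µM SAHA wells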
EBI2 antag = antagonists of human EBI2 receptor. inhibition, % at 5 µM. P32249. 360,000 compounds, 0.81% hits. EBI2 beta-arrestin recruitment, luminescence, 7a,25-OHC stimulated; in the data active means inhibition above about 38%;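 further: enzyme fragment complementation signal reports receptor beta-arrestin coupling in cells; 0% = agonist plus DMSO wells and 100% = wells without agonist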
EBI2 conf = confirmation of human EBI2 receptor antagonists; inhibition, % at 5 µM; 2,400 compounds, 29% hits; shares compounds with EBI2 antag; EBI2 beta-arrestin luminescence, 7a,25-OHC antagonism;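 active means inhibition of at least 50%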
EBI2 agonist = activates EBI2, counter-screen for EBI2 antagonists; EBI2-expressing cells, agonist mode, luminescence, 60 min; 0% vehicle, 100% 7α,25-dihydroxycholesterol control; AID 652000; 2,400 tested, under 10 active; activation, % at 5 µM; shares compounds with EBI2 antag;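 active means activation of at least 50%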
bGal counter = inhibits E. coli beta-galactosidase, counter-screen for EBI2 antagonists; 2,400 compounds, 1% hits; shares compounds with EBI2 antag; purified beta-galactosidase, luminescent Galacton Star, 15 min; inhibition, % at 5 µM;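 active means replicate-average signal at least 3 plate SD below neutral wells, shown as high inhibition, flagging enzyme-inhibiting false positives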;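 further: 0% = DMSO wells with enzyme and 100% = wells lacking enzyme; higher means stronger loss of beta-gal luminescence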
* hit, by the source's call. This is a sample that favours compounds with a hit; in the whole collection about 2% have one here.

C[C@@H]1COC(=O)[C@@H](NC(=O)OCC2c3ccccc3-c3ccccc32)C/C=C\C[C@@H](CC(=O)N(CCO)Cc2ccccc2)C(=O)N1 was read as APJ antagonist 13, APJ agonist -3, CXCR6 inh 2, CCR6 antagonist 0, FXN GAA850 act 0 and EBI2 antag -5.
Screening COc1cccc(N(C(=O)c2csnn2)C(C(=O)NC2CCCC2)c2ccccc2)c1 (centres undefined) returned APJ antagonist 12, APJ agonist -1, CXCR6 inh 1, CCR6 antagonist 16, FXN GAA850 act 1 and EBI2 antag -17.
`O=C1C=C(c2ccc(OC(F)(F)F)cc2)C[C@@H](c2ccc(Cl)cc2)C1` gave APJ antagonist 12, APJ agonist -4, CXCR6 inh -2, CCR6 antagonist 19, FXN GAA850 act 2, EBI2 antag 65*, EBI2 conf 36, EBI2 agonist -1 and bGal counter -12.
CC1CCCN(CCCNC(=O)c2ccc3c(c2)N(Cc2ccccc2F)C(=O)c2ccccc2S3(=O)=O)C1 (centres undefined) was read as APJ antagonist 12, APJ agonist -3, CXCR6 inh 28, CCR6 antagonist 37, FXN GAA850 act 0 and EBI2 antag -8.
O=C(N[C@H]1/C=C\[C@@H](O)CCCC1)OCc1ccccc1 was read as CXCR6 inh 6, CCR6 antagonist 15, FXN GAA850 act 2 and EBI2 antag -8.
Screening O=C(c1[nH]c(C(F)(F)F)nc1-c1ccccc1)N1CCOCC1 returned CXCR6 inh -2 and EBI2 antag -6.
CCN1C(=O)[C@H]2[C@@H](c3ccc(-c4ccc(OC)cc4)cc3)N3CCC[C@@]3(C(=O)OC)[C@H]2C1=O was read as APJ antagonist 32, APJ agonist -6, CXCR6 inh -2, CCR6 antagonist 6, FXN GAA850 act 0 and EBI2 antag 6.
Screening O=C(c1ccccc1)C1CCN(C(=O)c2ccc(Cl)cc2)CC1 returned APJ antagonist 4, APJ agonist -3, CXCR6 inh -1, CCR6 antagonist 10, FXN GAA850 act 0, EBI2 antag 86*, EBI2 conf 73*, EBI2 agonist 2 and bGal counter 5.
For CCOC(=O)c1c(NC(=O)C2=C(C)NC(=S)NC2c2ccc(F)cc2F)sc(C)c1C (centres undefined) the results were APJ antagonist -6, APJ agonist -3, CXCR6 inh 7, CCR6 antagonist -4, FXN GAA850 act 2, EBI2 antag 86*, EBI2 conf 45, EBI2 agonist -1 and bGal counter 7.
O=C(Oc1c(CN2CCOCC2)cc(Cl)c2cccnc12)c1cccs1 was read as APJ antagonist 18, APJ agonist -1, CXCR6 inh 13, CCR6 antagonist 32, FXN GAA850 act -1 and EBI2 antag 18.
Cc1ccc(Nc2nc(N)c([N+](=O)[O-])c(NCCO)n2)cc1C was read as APJ antagonist 13, APJ agonist -5, CXCR6 inh -6, CCR6 antagonist 9, FXN GAA850 act 5 and EBI2 antag -9.
`Cc1ccc(-c2nc3ccc(C)cn3c2Cc2cccc(F)c2)cc1` gave CXCR6 inh 28, EBI2 antag 43*, EBI2 conf 46, EBI2 agonist -2 and bGal counter -14.
For FC(F)(F)c1ccc(Oc2ccc3cc(Br)ccc3c2)nc1 the results were APJ antagonist 2, APJ agonist -1, CXCR6 inh -10, CCR6 antagonist 7, FXN GAA850 act 1, EBI2 antag 84*, EBI2 conf 48, EBI2 agonist 1 and bGal counter 7.
For NS(=O)(=O)c1ccc(N/N=C/c2cn(-c3ccccc3)nc2-c2cccs2)cc1 the results were APJ antagonist -22, APJ agonist 2, CXCR6 inh -14, CCR6 antagonist -1, FXN GAA850 act 4, EBI2 antag 41*, EBI2 conf 30, EBI2 agonist 1 and bGal counter 6.
Screening O=C1c2cccc3c([N+](=O)[O-])ccc(c23)C(=O)N1CCc1ccccn1 returned APJ antagonist -68, APJ agonist 1, CXCR6 inh -10, CCR6 antagonist -8, FXN GAA850 act 1, EBI2 antag 75*, EBI2 conf 41, EBI2 agonist 0 and bGal counter 8.
`CCCCN1C(=O)C(CC(=O)NCCCCc2ccccc2)CC(C(=O)N(C)C)=C1C` (centres undefined) gave CXCR6 inh 19, FXN GAA850 act 0 and EBI2 antag -2.
COc1ccc(-c2nnc(SCc3nnc(-c4ccc(Cl)cc4)o3)n2-c2ccccc2)cc1 was read as APJ antagonist -2, APJ agonist -1, CXCR6 inh 0, CCR6 antagonist 15, FXN GAA850 act 2, EBI2 antag 74*, EBI2 conf 44, EBI2 agonist -1 and bGal counter -13.
Screening O=C(Nc1ccc(F)c(F)c1)NC1CCCCC1 returned APJ antagonist -4, APJ agonist 2, CXCR6 inh -3, CCR6 antagonist 7, FXN GAA850 act 1 and EBI2 antag -2.
Screening CC(NC(=O)COC(=O)/C=C/c1ccc(Cl)cc1)c1ccccc1 (centres undefined) returned APJ antagonist -16, APJ agonist 0, CXCR6 inh 3, CCR6 antagonist 15, FXN GAA850 act 2, EBI2 antag 48*, EBI2 conf 15, EBI2 agonist -1 and bGal counter -11.
For O=C(/C=C/c1ccc(Br)cc1)NC(=S)N1CCOCC1 the results were APJ antagonist -7, APJ agonist -1, CXCR6 inh -3, CCR6 antagonist -2, FXN GAA850 act 0, EBI2 antag 64*, EBI2 conf 48, EBI2 agonist 0 and bGal counter 0.
For COc1cc(SC)ccc1C(=O)N1CCN(c2ccccc2F)CC1 the results were APJ antagonist -9, APJ agonist -5, CXCR6 inh 2, CCR6 antagonist 6, FXN GAA850 act 3 and EBI2 antag 17.
For CCOC(=O)C1=CCC(c2ccccc2Cl)N(S(=O)(=O)c2ccc(C)cc2)C1 (centres undefined) the results were CXCR6 inh 3 and EBI2 antag 7.
`O=C(CSc1ccc(Cl)cc1)N1CCN(c2ncc(C(F)(F)F)cc2Cl)CC1` gave APJ antagonist -7, APJ agonist -4, CXCR6 inh -3, CCR6 antagonist 22, FXN GAA850 act 1, EBI2 antag 84*, EBI2 conf 70*, EBI2 agonist 0 and bGal counter -15.
